Compound activity deposited in PubChem BioAssay by several laboratories.
Compounds with a hit are over-represented: about 5.5% of the library has one in this group of screens.
Cl transport mod: KCC2 cotransporter modulators, thallium flux, primary screen, cell-based, HEK293 KCC2, FluoZin-2 fluorescence, MLSMR; 2.2% of 190,000 active; Solute carrier family 12 member 5 (Homo sapiens), Q9H2X9; AID 1456, 2008; KCC2 cells, thallium flux FluoZin-2 fluorescence; B-score of Tl+ flux slope (higher = more flux/activation; lower = inhibition) at 10 µM;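 active = thallium flux slope and its plate-corrected score both differing from the plate sample mean at a set confidence after two filtering rounds, in either direction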;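 also: slope of fluorescence scaled to starting intensity during 10 to 20 s after thallium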
Target sequence (Q9H2X9 whole entry, looked up): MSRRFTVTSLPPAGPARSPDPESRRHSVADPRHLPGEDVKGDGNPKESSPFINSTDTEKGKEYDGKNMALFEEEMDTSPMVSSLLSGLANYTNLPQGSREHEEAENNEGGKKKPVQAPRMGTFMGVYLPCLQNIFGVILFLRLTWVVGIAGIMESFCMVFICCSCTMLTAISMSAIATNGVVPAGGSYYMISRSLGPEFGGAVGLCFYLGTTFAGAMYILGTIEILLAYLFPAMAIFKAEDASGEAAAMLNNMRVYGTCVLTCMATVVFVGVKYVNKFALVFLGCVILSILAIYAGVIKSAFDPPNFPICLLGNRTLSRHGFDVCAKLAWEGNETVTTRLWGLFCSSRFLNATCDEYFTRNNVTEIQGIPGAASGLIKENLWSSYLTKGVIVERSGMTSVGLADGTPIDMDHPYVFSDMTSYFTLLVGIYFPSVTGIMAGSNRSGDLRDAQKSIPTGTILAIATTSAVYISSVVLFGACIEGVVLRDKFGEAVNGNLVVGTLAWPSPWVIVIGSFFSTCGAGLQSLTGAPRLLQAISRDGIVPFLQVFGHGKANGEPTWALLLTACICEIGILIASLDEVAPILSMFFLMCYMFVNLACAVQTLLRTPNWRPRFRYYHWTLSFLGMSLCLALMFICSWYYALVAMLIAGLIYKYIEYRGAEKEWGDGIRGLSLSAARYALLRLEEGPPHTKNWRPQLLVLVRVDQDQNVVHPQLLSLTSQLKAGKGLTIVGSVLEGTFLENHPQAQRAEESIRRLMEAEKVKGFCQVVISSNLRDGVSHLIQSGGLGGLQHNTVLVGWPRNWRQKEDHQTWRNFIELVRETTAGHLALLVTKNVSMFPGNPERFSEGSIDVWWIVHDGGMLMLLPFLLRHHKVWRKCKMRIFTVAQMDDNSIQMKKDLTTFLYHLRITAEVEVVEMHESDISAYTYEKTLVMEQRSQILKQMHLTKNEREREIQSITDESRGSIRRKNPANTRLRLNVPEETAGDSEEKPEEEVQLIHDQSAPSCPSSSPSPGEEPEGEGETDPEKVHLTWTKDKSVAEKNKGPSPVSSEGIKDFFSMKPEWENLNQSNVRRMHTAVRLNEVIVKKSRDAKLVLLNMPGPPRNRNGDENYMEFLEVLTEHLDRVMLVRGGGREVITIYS
BB579 growth dn: growth inhibitors of yeast BB579 in restrictive medium, primary screen, yeast lifespan-shortening project, S. cerevisiae; inhibition, % at 10 µM; OD615, 48 h; 0.51% of 140,000 active;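 active = inhibition above a set limit, 3 SD over the mean compound inhibition, cut at about 44% in these data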
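controls = amphotericin B 10 µg/mL, positive | assay system = DeaD yeast strain BB579 | schedule = 48 h compound exposure at 30 °C after 4 h preincubation | detection = OD615 turbidity measurement | medium = restrictive CSMM-D medium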
WT yeast gro inh: growth inhibition of WT strain, primary screen, mitochondrial fusion inhibitor project, WT and mutant strains, chemical genetic; mitochondrial fusion phenotypic screen; inhibition, % at 10 µM; 2.1% of 190,000 active; AID 1362, 2008; in the data active = inhibition above about 58%; tested in S. cerevisiae
RAM inhibit: inhibitors of the yeast RAM network, primary screen, dse1pr::URA3 reporter, 5-FOA selection | S. cerevisiae dse1pr::URA3 reporter, 5-FOA growth OD615, 2 d; analog-sensitive cbk1-as2 kinase mutant strain | inhibition, % at 50 µM | 1.8% of 190,000 active | AID 868, 2007;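 active = inhibition above a set limit, 3 SD over mean compound inhibition, cut at about 8.4% in these data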;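 also: 0% = DMSO-only wells with no growth and 100% = 10 µM 1-NA-PP1 full growth; inhibition rescues growth on 5-FOA so higher OD means more RAM inhibition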
Yeast lifespan up: compounds extending yeast replicative lifespan, primary screen, S. cerevisiae, OD615; S. cerevisiae growth with nicotinamide; deaD strain in restrictive glucose medium; inhibition of the nicotinamide effect, % at 10 µM; 0.68% of 130,000 active; AID 775, 2007;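 active = inhibition above a set limit, placed 3 SD over the median of all compounds, cut at about 26% in these data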;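 also: 0% = nicotinamide-treated wells and 100% = cells grown without nicotinamide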
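Test system: DeaD-strain S. cerevisiae / Buffer or medium: restrictive glucose medium / Also added: nicotinamide 1.5 mM / Doses: one concentration, 10 µM, DMSO 0.25% / Schedule: 48 h at 30 °C / Signal: OD615 measurement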
KCC2 secondary: KCC2 modulators in sodium-free buffer, confirmation, cell-based, HEK293 KCC2, thallium flux, secondary assay; 15% of 3,700 active; shares compounds with Cl transport mod; FluoZin2 fluorescence; stronger effect = higher value; AID 1713, 2009; normalised thallium flux (F/F0 slope) at 10 µM;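 active = thallium flux slope above the same plate's solvent-only control mean plus 3 SD; inconclusive = the two replicate wells disagree; inactive = no significant difference from solvent-only control wells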
KCC2 bumet counter: thallium flux persisting under bumetanide in KCC2 cells, confirmation, counter-screen for KCC2 modulator project, cell-based, HEK293 KCC2, FluoZin2, secondary assay 3 | shares compounds with Cl transport mod | HEK293-KCC2 + bumetanide/ouabain; stronger effect = higher value | normalized thallium flux at 10 µM | 49% of 3,700 active;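 active = thallium entry rate above the same plate's blocked-transporter control wells by more than 3 SD; inconclusive = the two repeat wells disagree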;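 also: raw slope of fluorescence over initial fluorescence between 10 and 20 s after thallium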
KCC2 secondary2: KCC2 modulators without ouabain present, confirmation, cell-based, HEK293 KCC2, thallium flux, FluoZin2, secondary assay 2; shares compounds with Cl transport mod; thallium flux FluoZin2 fluorescence; actives lie on both sides; F/F0 rise rate, 10–20 s post-thallium; normalized thallium flux at 10 µM; 23% of 3,700 active; AID 1715, 2009;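 active = thallium flux slope more than 3 SD above or below the plate's solvent-only control mean, mostly below; inconclusive = the two repeat wells disagreed; inactive = no significant shift from solvent-only controls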;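 also: raw slope with 0.1% DMSO as baseline and bumetanide as block control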
HEK counter1: thallium flux modulation in parental HEK cells, confirmation, counter-screen for KCC2 modulator project, cell-based, counterscreen 1; shares compounds with Cl transport mod; HEK293 parental cells, thallium flux FluoZin2, ouabain; baseline-ratio fluorescence slope, 10–20 s after thallium; thallium flux rate (normalised fluorescence) at 10 µM; 46% of 3,700 active; AID 1716, 2009;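 active = thallium flux rate significantly above the same plate's solvent-only control wells, beyond their mean plus 3 SD; inconclusive = the two replicate wells gave conflicting results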
KCC2 retest ouab: KCC2 inhibitors and activators, ouabain retest, confirmation, HEK-KCC2 cells; HEK293-KCC2, thallium flux FluoZin2 fluorescence; bidirectional: low = inhibitor, high = activator; raw Tl+ flux slope (below DMSO = inhibition, above = activation) at 10 µM; 48% of 3,700 active; shares compounds with Cl transport mod;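 active = thallium flux slope beyond 3 SD from same-plate DMSO control mean in most replicates, usually higher, sometimes lower; inconclusive = repeat tests gave conflicting results; inactive = no significant difference from controls in most replicates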;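 also: slope of initial-normalized fluorescence between seconds 10 and 20 after thallium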
HEK293 Tl flux2: native HEK Tl+ uptake effects, second counter-screen – HEK cells, counterscreen 2, counter-screen for KCC2 modulator project, confirmation; shares compounds with Cl transport mod; HEK293 parental, thallium flux FluoZin-2 fluorescence slope; thallium flux slope at 10 µM; 33% of 3,700 active; AID 1718, 2009;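 active = thallium flux slope above the same plate's solvent-control mean plus 3 SD in both duplicate wells; inconclusive = duplicate wells that disagreed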;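 also: run without ouabain in cells lacking the KCC2 cotransporter; slope of fluorescence scaled to its starting value between 10 and 20 s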
* hit, by the source's call; ? = inconclusive; nt = not tested or not shown.

SMILES	Cl transport mod	BB579 growth dn	WT yeast gro inh	RAM inhibit	Yeast lifespan up	KCC2 secondary	KCC2 bumet counter	KCC2 secondary2	HEK counter1	KCC2 retest ouab	HEK293 Tl flux2
CNC(=S)NCC(O)c1ccc([N+](=O)[O-])cc1 (stereo not drawn)	0.169	nt	-10.3	-2.1	nt	nt	nt	nt	nt	nt	nt
COc1ccc(C2SCC(=O)N2c2c(C)n(C)n(-c3ccccc3)c2=O)cc1OC (stereo not drawn)	nt	-31.9	11.4	0.3	0.2	nt	nt	nt	nt	nt	nt
Brc1ccccc1Cn1c(-c2cscn2)nc2ccccc21	-0.236	-60.3	57.6	-0.9	-0.3	nt	nt	nt	nt	nt	nt
CCCCc1n[nH]c(=S)n1Cc1ccccc1	-0.0437	nt	5.9	-0.3	nt	nt	nt	nt	nt	nt	nt
Cn1c(-c2ccc(F)cc2)cnc1SCC(=O)N1CCCc2ccccc21	-3.37	-47.1	16.8	0.3	14.5	nt	nt	nt	nt	nt	nt
Cc1onc(-c2c(F)cccc2Cl)c1C(=O)NCc1ccccn1	-4.92*	-51.8	17.6	0.0	-8.3	?	?	?	0.0079	0.0225	0.0111
CCNC(=S)N/N=C(\C)c1ccc2ccccc2c1	19.6*	nt	72.4*	1.7	nt	0.011	0.0335*	0.0352	?	0.0314*	0.0132
Nc1nc(-c2ccc(Br)cc2)cs1	-1.75	-8.8	22.8	1.6	-18.5	nt	nt	nt	nt	nt	nt
O=S(=O)(NCCc1ccccc1)c1ccc(Cl)nc1	-0.581	-20.5	0.6	0.8	4.5	nt	nt	nt	nt	nt	nt
CCOC(=O)N1CCC(Nc2ccc(N3C(=O)C4CCCCC4C3=O)cc2[N+](=O)[O-])CC1 (stereo not drawn)	-0.785	nt	15.6	1.0	nt	nt	nt	nt	nt	nt	nt
Cc1cccc(NC(=O)CSc2nnc(CSc3nc(C)cc(C)n3)n2Cc2ccco2)c1	nt	-49.4	-1.9	1.2	-3.9	0.00656	0.00406	0.0299	?	0.0164	0.00933
CCOC(=O)C1CCCN(c2c(NCCCN(CC)c3ccccc3)c(=O)c2=O)C1 (stereo not drawn)	4.57*	-24.9	-3.0	1.9	-13.7	0.00916	0.00664	0.0292	0.00677	0.05	0.0102
Cc1ccc(C(=S)NCS(=O)(=O)c2ccc(C)cc2)cc1	0.363	-49.5	7.4	0.1	-4.6	nt	nt	nt	nt	nt	nt
O=C1c2ccccc2C(=O)N1Cc1cccnc1	-5.35*	nt	12.7	2.1	nt	0.00841	0.00583	0.0306	0.00717	0.021	?
Fc1ccccc1NC(=S)NNc1ncc(C(F)(F)F)cc1Cl	6.91*	-9.5	3.8	0.4	-26.4	0.00784	0.0522*	0.0302	0.0112*	?	0.0105*
O=C(O)c1cc(-c2cccc(Cl)c2)nc2nc(N3CCCCC3)sc12	-4.21*	7.6	20.6	1.1	1.4	0.009	0.00581	0.0336	0.00753	0.0167*	0.0105
Cn1c(=O)nc2n(Cc3ccccc3)c3cccc(Cl)c3cc-2c1=O	-0.642	-11.2	52.9	1.0	-2.5	nt	nt	nt	nt	nt	nt
Cc1nn(-c2ccccc2)nc1C(=O)Oc1cc(C(F)(F)F)nn1-c1ccccc1	0.0541	nt	nt	nt	nt	nt	nt	nt	nt	nt	nt
Cc1cnc(NC(=O)CSc2nnc(Cc3ccccc3)o2)s1	-4.44*	-91.8	6.2	2.2	-3.3	0.00741	0.00513	0.0212*	0.00809	?	0.0109
Nc1c(C(=O)Nc2ccccc2)c2nc3ccccc3nc2n1-c1ccc(O)cc1	0.259	nt	nt	nt	nt	nt	nt	nt	nt	nt	nt
N#C/C(=C\c1ccncc1)c1nc2ccccc2o1	0.0682	nt	nt	nt	nt	nt	nt	nt	nt	nt	nt
CCC(C)C(NC(=O)c1ccccc1NC(=O)c1ccccc1)C(=O)O (stereo not drawn)	-0.295	nt	nt	nt	nt	nt	nt	nt	nt	nt	nt
CCSc1nnc(NC(=O)c2ccc3ccccc3n2)s1	36.1*	28.9	nt	4.0	-8.9	0.0321*	0.117*	0.035	0.088*	0.0725*	0.0178*
CCN(Cc1ccccc1)S(=O)(=O)c1ccc(C(=O)N2CCN(c3nc4ccccc4s3)CC2)cc1	1.15	-73.5	-5.2	4.6	1.9	nt	nt	nt	nt	nt	nt
S=c1[nH]c(-c2ccccc2)cn1/N=C/c1ccccc1Br	45.6*	nt	68.5*	5.9	nt	?	0.0659*	0.0632*	0.0671*	0.0795*	0.0466*
SMILES	Cl transport mod	BB579 growth dn	WT yeast gro inh	RAM inhibit	Yeast lifespan up	KCC2 secondary	KCC2 bumet counter	KCC2 secondary2	HEK counter1	KCC2 retest ouab	HEK293 Tl flux2
Cc1nc2ccc(NC(=O)Cc3ccc4c(c3)OCCO4)cc2s1	1.18	-58.2	56.0	-1.0	-5.8	nt	nt	nt	nt	nt	nt
CCCCN1CCc2[nH]c(=S)[nH]c(=O)c2C1	0.754	-7.5	2.6	-0.2	1.6	nt	nt	nt	nt	nt	nt
CNCc1c(OCc2ccc(F)cc2)ccc2ccccc12	0.332	nt	9.8	-0.6	nt	nt	nt	nt	nt	nt	nt
Cc1ccccc1-n1c(=S)[nH]c2nc3c(cc2c1=O)CCCC3	25*	nt	-1.5	2.7	nt	0.0255*	0.0689*	0.0454*	0.0462*	0.0434*	0.035*
C/C(=N\NC(=S)NC(C)C)c1ccccc1OC(F)F	5.98*	nt	52.6	0.4	nt	0.00621	0.00966*	0.0328	0.0123*	0.0218	0.0151*
Cc1ccc(/C=N/n2cc(-c3ccccc3)[nH]c2=S)s1	32.6*	nt	68.0*	7.1	nt	0.0236*	0.0681*	0.0373	0.0559*	0.0578*	0.0191*
